The target of assay [1] is 5-HT1A and 5-HT2A receptors (Homo sapiens, UniProt P28223). The format is cell-based. The following applies: 50 nM, 2 hours exposure before TCB-2 alone or TCB-2 and Xaliproden HCl.
A further assay deals with 5-HT2AR (Homo sapiens, UniProt P28223). Kind of assay: ERK1/2 activation. Format: cell-based.
In another assay the target is T1, 5-HT1AR (Homo sapiens, UniProt P08908).
T1 sequence (P08908 1-422): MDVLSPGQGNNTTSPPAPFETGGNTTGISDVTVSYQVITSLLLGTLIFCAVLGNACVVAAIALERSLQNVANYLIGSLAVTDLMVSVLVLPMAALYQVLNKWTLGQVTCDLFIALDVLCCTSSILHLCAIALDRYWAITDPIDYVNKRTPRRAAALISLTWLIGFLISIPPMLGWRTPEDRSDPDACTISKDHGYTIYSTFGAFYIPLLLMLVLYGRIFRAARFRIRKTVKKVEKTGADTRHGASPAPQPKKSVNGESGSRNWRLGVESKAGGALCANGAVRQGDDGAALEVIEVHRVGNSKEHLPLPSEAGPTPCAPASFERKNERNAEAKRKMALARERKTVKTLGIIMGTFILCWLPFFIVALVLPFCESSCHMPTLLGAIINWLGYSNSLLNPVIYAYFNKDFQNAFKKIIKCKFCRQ
As to the kind of experiment: ERK1/2 activation. Format: cell-based. The procedure, abridged:
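HEK293 cells stably expressing human 5-HT1AR (clonal, selected with G418 or hygromycin) were kept in 100 μg/ml selection antibiotic and then serum-starved in serum-free DMEM for at least 24 h. Agonist (10−10–10−4 M) was applied for 5 min; selected concentrations ran 5 min–1 h. Lysates (equal protein) were resolved by 10% SDS-PAGE. Parallel blots were probed for phospho-ERK1/2 and total ERK1/2, read by ECL densitometry with background subtracted. Serum was the positive control.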

In a further assay the target is T2, human 5-HT1A receptors (Homo sapiens, UniProt P08908).
T2 sequence (P08908 1-422): T1 sequence (P08908 1-422)
As to the kind of experiment: Saturation isotherm radioligand binding, 5-HT1A receptor. The following applies: membranes, geometric mean ± SD, n = 3. The procedure, abridged: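 HEK293 membranes (5-HT1AR alone or with 5-HT2AR) were prepared by EDTA detachment, hypotonic lysis (5 mM Tris/MgCl2, pH 7.4) and 35,000g spins. They were incubated with [3H]MPPF in 50 mM Tris, pH 7.4, at 25 °C for 1.5 h, with excess NAN-190 defining nonspecific binding. Bound ligand was collected on PEI-treated GF/C filters and counted. Triplicate points; Kd and Bmax came from saturation isotherms, three experiments.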

A further assay concerns the target human 5-HT2A receptors (Homo sapiens, UniProt P28223). Kind of assay: Saturation isotherm radioligand binding, 5-HT2A receptor. The following applies: membranes, geometric mean ± SD, n = 3. The gist of the method: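 HEK293 membranes (5-HT2AR alone or with 5-HT1AR) were prepared by EDTA detachment, hypotonic lysis and 35,000g centrifugation. Saturation binding used [3H]MSP (0.3–10 nM) in 50 mM Tris, pH 7.4, for 1.5 h at 25 °C, with excess mianserin defining nonspecific binding. Samples were filtered on PEI-treated GF/C filters and counted by scintillation, with protein measured by BCA. Triplicate points; Kd and Bmax were fitted from isotherms, geometric mean of three experiments.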

Setting [2] is: HEK293 cell line 5-HT1A+2AR co-expressing.

Where a name gives a salt, the structure may show the parent alone.

Sequence of human 5-HT2A receptors (P28223 whole entry): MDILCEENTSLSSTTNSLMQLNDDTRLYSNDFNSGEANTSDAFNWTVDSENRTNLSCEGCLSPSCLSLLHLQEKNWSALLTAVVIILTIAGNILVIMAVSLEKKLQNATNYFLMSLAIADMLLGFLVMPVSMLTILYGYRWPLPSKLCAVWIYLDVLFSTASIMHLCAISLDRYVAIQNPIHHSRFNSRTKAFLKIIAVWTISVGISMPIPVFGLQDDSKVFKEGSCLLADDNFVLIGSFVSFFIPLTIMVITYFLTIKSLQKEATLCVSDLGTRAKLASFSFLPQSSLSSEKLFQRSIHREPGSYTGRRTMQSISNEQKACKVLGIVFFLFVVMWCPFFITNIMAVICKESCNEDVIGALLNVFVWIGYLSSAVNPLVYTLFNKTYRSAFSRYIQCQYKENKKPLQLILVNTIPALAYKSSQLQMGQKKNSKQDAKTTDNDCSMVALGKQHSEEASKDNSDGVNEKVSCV
Sequence of 5-HT2AR (P28223 whole entry): as above
Sequence of 5-HT1A and 5-HT2A receptors (P28223 whole entry): as above

Regarding `O=C(c1ccc(F)cc1)C1CCN(CCn2c(=O)[nH]c3ccccc3c2=O)CC1` [Ketanserin], the “Effect on agonist-induced ERK response” value in assay [1] is given as “switched it from sustained to transient”. In addition, the “Fraction of initial ERK activation observed” value on 5-HT2AR (50 nM Ketanserin present, 5-HT2AR clone) is “about half”.
`FC(F)(F)c1cccc(C2=CCN(CCc3ccc4ccccc4c3)CC2)c1` [Xaliproden HCl, Xaliproden hydrochloride]: the “Time-course pattern of ERK1/2 activation” value on 5-HT1AR (5-HT1AR agonist, HEK293 cells) is “transient activation”. In addition, the “Minimal concentration required to obtain observed ERK activation” value at 5-HT1AR (5-HT1AR cells, dose-response, 5 min) turned out to be 100 nM.
A word on the Kd: it is the concentration at which binding is half-saturated. Consider `COc1ccccc1N1CCN(CCN(C(=O)c2ccc(F)cc2)c2ccccn2)CC1` [[3H] MPPF, 4-(2′-Methoxy)-phenyl-1-[2′-(N-2″-pyridinyl)-p-fluorobenzamido]ethyl-piperazine], for which the Bmax at human 5-HT1A receptors (setting [2]) was found to be 8.37 ± 4.14 pmol/mg; on human 5-HT1A receptors (HEK293 cell line 5-HT1AR only) it was 3.07 ± 1.67 pmol/mg. Besides, the equilibrium dissociation constant (Kd) at human 5-HT1A receptors (setting [2]) worked out at 0.167 ± 0.013 nM; at human 5-HT1A receptors (HEK293 cell line 5-HT1AR only) it was 0.267 ± 0.036 nM.
With `CN1CN(c2ccccc2)C2(CCN(CCCC(=O)c3ccc(F)cc3)CC2)C1=O` [[3H] MSP, [^3H]methylspiperone], the Bmax at human 5-HT2A receptors (setting [2]) is 7.00 ± 1.05 pmol/mg; on human 5-HT2A receptors (HEK293 cell line 5-HT2AR only), 4.17 ± 2.28 pmol/mg. Moreover, the results for the Kd at human 5-HT2A receptors (setting [2]) and on human 5-HT2A receptors (HEK293 cell line 5-HT2AR only) were 0.725 ± 0.199 nM and 0.246 ± 0.042 nM, respectively.
Take `CC(N)Cc1c[nH]c2ccc(O)cc12` (stereo not drawn) [α-methyl-5-HT]: at 5-HT2AR (10μM, HEK293-h5-HT2A), the “Time-course pattern of ERK activation” value is recorded as “sustained ERK activation”.

(Values after PMC2635340 (Neuropharmacology, 2008).)
